ChEMBL document CHEMBL4049414, “Can We Make Small Molecules Lean? Optimization of a Highly Lipophilic TarO Inhibitor” (J Med Chem, 2017)
Converted amounts (≈) assume the structure as drawn. The source made the active and inactive calls. No cut-off for these calls is given here.

Key:
[1] = Inhibition of TarO in methicillin-resistant Staphylococcus aureus membranes assessed as reduction in C55-P-P-GlcNAc production using C55-P as substrate in presence of UDP-GlcNAc by LC-MS analysis
[2] = test system: Staphylococcus aureus subsp. aureus COL; test: Inhibition of methicillin-resistant Staphylococcus aureus COL TarO assessed as compound concentration required for potentiation of imipenem-mediated bacterial growth inhibition by 95% after 20 hrs
Method in brief: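 MRSA COL grown with compound in the presence of imipenem at 4 μg/mL. Growth read by OD600. The value is the minimum concentration that inhibits 95% of growth (sMITC95).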

Staphylococcus aureus [3] = test: Growth inhibition of methicillin-resistant Staphylococcus aureus COL after 20 hrs
Method in brief: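 MRSA COL grown with compound alone, with no antibiotic added. Growth read by OD600. The value is the minimum concentration that inhibits 95% of growth (iMITC95).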

[4] = Solubility of the compound in PBS buffer; assay type: physicochemical
[5] = Inhibition of methicillin-resistant Staphylococcus aureus COL TarO assessed as suppression of bacteriophage K-mediated cell lysis; design: species or system Staphylococcus aureus subsp. aureus COL
[6] = Inhibition of methicillin-resistant Staphylococcus aureus COL TarO assessed as late stage targocil suppression after 20 hrs; design: species or system Staphylococcus aureus subsp. aureus COL
Staphylococcus aureus [7] = test: Antibacterial activity against methicillin-resistant Staphylococcus aureus COL MB 5393 infected in balb/c mouse assessed as reduction in bacterial burden in kidney at 5 mg/kg, sc administered 2 to 8 hrs post challenge measured 24 hrs post challenge; assay type: functional, organism-based

| SMILES | IC50 [1] [nM] | MITC95 [2] [nM] | MITC95 (Staphylococcus aureus [3]) [µM] | solubility [4] [µM] | IC50 [5] [nM] | IC50 [6] [nM] | Activity (Staphylococcus aureus [7]) |
| --- | --- | --- | --- | --- | --- | --- | --- |
| O=C(O)C[C@H]1[C@@H](c2cc(F)cc(C(F)(F)F)c2)OC(=O)N1C(=O)NCc1cncc2ccccc12 | > 200000 | > 200000 | > 200 |  |  |  |  |
| C[C@H]1[C@@H](c2ccccn2)OC(=O)N1C(=O)NCCc1cccc2ccccc12 | 16000 | > 200000 |  |  |  |  |  |
| C[C@H]1[C@@H](c2cc(C(F)(F)F)cc(C(F)(F)F)c2)OC(=O)N1CCC(=O)N1CCOc2ccccc21 | > 200000 | > 200000 |  |  |  |  |  |
| COc1cc(C(F)(F)F)cc([C@H]2OC(=O)N(C(=O)NCc3cncc4ccccc34)[C@H]2CO)n1 | 80 | 360 | > 200 |  |  |  |  |
| O=C(NCc1cncc2ccccc12)N1C(=O)O[C@H](c2cccc(C(F)(F)F)c2)[C@@H]1CO | 300 | 650 | > 200 |  |  |  |  |
| C[C@H]1[C@@H](c2cc(C(F)(F)F)cc(C(F)(F)F)c2)OC(=O)N1C(=O)Cc1cccc2ccccc12 | 125 to 171 | 900 | > 200 | < 1 |  |  |  |
| C[C@H]1[C@@H](c2cc(C(F)(F)F)cc(C(F)(F)F)c2)OC(=O)N1C(=O)CCCc1cccc2ccccc12 | 28 | 125 | > 200 |  |  |  |  |
| C[C@H]1[C@@H](c2cc(C(F)(F)F)cc(C(F)(F)F)c2)OC(=O)N1C(=O)NCc1cncc2ccccc12 | 29 | 31 | > 200 |  | 94 | 191 |  |
| O=C(NCc1cncc2ccccc12)N1C(=O)O[C@H](c2cc(C(F)(F)F)cc(C(F)(F)F)c2)[C@@H]1CO | 170 to 174 | 220 | > 200 |  | 1260 | 496 |  |
| COc1cc(C(F)(F)F)cc([C@H]2OC(=O)N(C(=O)NCc3cncc4cccnc34)[C@H]2C)n1 | 260 | 375 | > 200 | 32 (≈ 14.8 µg/mL) | 600 | 200 |  |
| O=C(NCc1cncc2ccccc12)N1C(=O)O[C@H](c2cc(F)cc(C(F)(F)F)c2)[C@@H]1CCO | 4700 | 18000 | > 200 |  |  |  |  |
| C[C@@H](O)[C@H]1C(=O)N2C(C(=O)O)=C(SCCNC=N)C[C@H]12 |  |  |  |  |  |  | inactive |
| O=C(NCc1cncc2ccccc12)N1C(=O)O[C@H](c2cc(F)cc(C(F)(F)F)c2)[C@@H]1CO | 210 | 320 | > 200 |  |  |  |  |
